{"data": "Assay results gathered from unrelated publications", "target": "Serine/threonine-protein kinase pim-1 (PIM1, Homo sapiens, UniProt P11309)", "note": "Each line is one published result; the experiments were not run side by side."}
{"Compound": "N#CC1(c2ccccn2)CCN(Cc2cc(C(=O)O)c(=O)n3ccccc23)CC1", "test": "cell-free assay, competition with immobilised ligand", "setting": "1 µM", "endpoint": "remaining binding", "value": "99%"}
{"Compound": "O=c1[nH]c2ccccc2n1C1CCN(Cc2ccc(-c3[nH]c4cc5ncnc5cc4nc3-c3ccccc3)cc2)CC1", "test": "cell-free assay", "setting": "0.5 µM", "endpoint": "remaining signal", "value": "106%"}
{"Compound": "Cn1cc(-c2cc(F)cc(N3CCn4c(cc5c4CCCC5)C3=O)c2CO)cc(Nc2ccc(N3CCN(C4COC4)CC3)cn2)c1=O", "test": "enzyme activity, inhibitor", "setting": "0.1 µM", "endpoint": "inhibition", "value": "11%"}
{"Compound": "CC(C)(C)c1cc(C=C(C#N)C#N)cc(Br)c1O", "test": "enzyme activity, inhibitor", "setting": "0.5 µM", "endpoint": "remaining activity", "value": "94.7%"}
{"Compound": "Cn1cc(-c2cccc(N3CCc4c(sc5c4CC(C)(C)C5)C3=O)c2CO)cc(Nc2ccncn2)c1=O", "test": "enzyme activity, inhibitor", "setting": "1 µM", "endpoint": "inhibition", "value": "2%"}
{"Compound": "Cc1nn(C)cc1-c1nc2c(N3CCN(Cc4ccc(Cl)cc4)CC3)c(Cl)cnc2[nH]1", "test": "binding, competition with immobilised ligand", "setting": "1 µM", "endpoint": "remaining binding", "value": "100%"}
{"Compound": "COc1ncccc1-c1cnn2ccc(N3CCN(C(=O)OC(C)C)CC3)nc12", "test": "binding, competition with immobilised ligand", "setting": "1 µM", "endpoint": "remaining binding", "value": "100%"}
{"Compound": "Cn1cncc1[C@@](O)(COc1ccc(C#N)cc1-c1ccc(OC(F)(F)F)cc1)c1ccc(C#N)cc1", "test": "cell-free assay, competition with immobilised ligand", "setting": "1 µM", "endpoint": "remaining binding", "value": "100%"}
